Laboratory results taken from the M2OR odorant receptor database.
Substitutions are numbered along the chain they refer to.

Key:
Details in all cases: stereoisomer not certain
[1] = molecular target: T1, OR2M4 (Homo sapiens) (UniProt Q96R27)
T1 sequence (whole entry): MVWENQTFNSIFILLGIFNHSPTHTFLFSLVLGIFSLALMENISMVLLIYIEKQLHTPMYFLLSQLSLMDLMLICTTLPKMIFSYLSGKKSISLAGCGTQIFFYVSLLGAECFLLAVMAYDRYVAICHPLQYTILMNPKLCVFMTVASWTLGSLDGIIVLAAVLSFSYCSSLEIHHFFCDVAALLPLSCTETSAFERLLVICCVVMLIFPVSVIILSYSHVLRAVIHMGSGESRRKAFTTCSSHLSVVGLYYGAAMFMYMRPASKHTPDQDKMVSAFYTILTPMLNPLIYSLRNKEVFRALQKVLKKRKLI
Summary of the method: (§1)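 Assay methods differ from source to source, frequently being transient luciferase assays in mammalian cell lines. For each receptor–molecule pair, the label responsive (active) applies when the original authors judged the measured signal statistically different from baseline, and non-responsive (inactive) applies otherwise.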

[2] = molecular target: T2, OR2M5 (Homo sapiens) (UniProt A3KFT3)
T2 sequence (whole entry): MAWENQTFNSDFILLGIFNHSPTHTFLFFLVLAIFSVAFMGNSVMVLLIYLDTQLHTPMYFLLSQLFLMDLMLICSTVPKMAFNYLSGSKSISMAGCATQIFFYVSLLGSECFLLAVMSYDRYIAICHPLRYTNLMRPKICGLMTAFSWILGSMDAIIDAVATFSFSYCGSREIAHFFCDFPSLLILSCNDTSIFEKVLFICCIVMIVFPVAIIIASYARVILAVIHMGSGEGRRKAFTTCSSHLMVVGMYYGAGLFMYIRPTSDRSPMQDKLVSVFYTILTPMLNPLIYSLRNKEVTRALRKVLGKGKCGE
Summary of the method: as §1

[3] = tested on: T3, OR2M5 D11G
T3 sequence (whole entry): T2 sequence (whole entry) with D11G
Summary of the method: as §1

[4] = tested on: OR2M3 D11N
Chain of OR2M3 D11N (as listed by the source, stated change not applied): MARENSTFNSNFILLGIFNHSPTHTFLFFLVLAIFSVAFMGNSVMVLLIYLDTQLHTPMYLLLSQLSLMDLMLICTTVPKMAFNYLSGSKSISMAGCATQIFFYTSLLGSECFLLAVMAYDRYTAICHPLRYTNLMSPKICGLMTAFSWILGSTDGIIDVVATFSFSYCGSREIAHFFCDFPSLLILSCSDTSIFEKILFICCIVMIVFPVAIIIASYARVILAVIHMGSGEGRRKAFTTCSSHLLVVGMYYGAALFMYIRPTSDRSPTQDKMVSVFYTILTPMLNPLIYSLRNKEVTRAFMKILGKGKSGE
Summary of the method: as §1

[5] = tested on: OR2M3 I13L A33G M144T
Summary of the method: as §1

[6] = tested on: OR2M3 I13L A33G R266H
Summary of the method: as §1

[7] = tested on: OR2M3 I13L A33G
Summary of the method: as §1

[8] = tested on: OR2M3 I13L M144T
Summary of the method: as §1

[9] = tested on: OR2M3 I13L
Chain of OR2M3 I13L (as listed by the source, stated change not applied): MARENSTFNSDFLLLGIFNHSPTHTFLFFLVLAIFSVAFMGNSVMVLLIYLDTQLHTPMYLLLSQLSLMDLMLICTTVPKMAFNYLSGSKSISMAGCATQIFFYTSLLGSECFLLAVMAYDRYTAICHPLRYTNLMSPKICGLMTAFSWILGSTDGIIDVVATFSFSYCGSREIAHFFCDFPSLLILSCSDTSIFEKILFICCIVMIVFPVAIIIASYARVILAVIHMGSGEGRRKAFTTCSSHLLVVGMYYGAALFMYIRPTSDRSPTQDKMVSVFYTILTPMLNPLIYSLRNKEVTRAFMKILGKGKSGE
Summary of the method: as §1

[10] = tested on: OR2M3 I198V
Chain of OR2M3 I198V (as listed by the source, stated change not applied): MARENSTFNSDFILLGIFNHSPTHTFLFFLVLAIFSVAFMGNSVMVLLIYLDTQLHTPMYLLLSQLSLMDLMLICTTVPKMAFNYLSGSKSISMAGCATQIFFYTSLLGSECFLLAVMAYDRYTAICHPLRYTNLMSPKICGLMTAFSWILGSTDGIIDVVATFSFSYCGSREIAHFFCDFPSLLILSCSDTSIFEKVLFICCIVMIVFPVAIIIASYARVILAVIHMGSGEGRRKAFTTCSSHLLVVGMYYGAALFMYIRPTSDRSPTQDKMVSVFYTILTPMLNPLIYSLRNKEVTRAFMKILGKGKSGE
Summary of the method: as §1

[11] = tested on: OR2M3 I289N
Chain of OR2M3 I289N (as listed by the source, stated change not applied): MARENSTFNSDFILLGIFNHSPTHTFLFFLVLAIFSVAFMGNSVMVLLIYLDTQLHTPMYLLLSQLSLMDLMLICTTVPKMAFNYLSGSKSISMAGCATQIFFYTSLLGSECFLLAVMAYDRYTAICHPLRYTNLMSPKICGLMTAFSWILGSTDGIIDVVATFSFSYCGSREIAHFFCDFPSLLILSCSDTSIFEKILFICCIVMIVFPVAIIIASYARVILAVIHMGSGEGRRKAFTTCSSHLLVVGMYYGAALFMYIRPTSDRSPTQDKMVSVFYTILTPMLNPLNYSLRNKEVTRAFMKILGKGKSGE
Summary of the method: as §1

[12] = tested on: OR2M3 L63F
Chain of OR2M3 L63F (as listed by the source, stated change not applied): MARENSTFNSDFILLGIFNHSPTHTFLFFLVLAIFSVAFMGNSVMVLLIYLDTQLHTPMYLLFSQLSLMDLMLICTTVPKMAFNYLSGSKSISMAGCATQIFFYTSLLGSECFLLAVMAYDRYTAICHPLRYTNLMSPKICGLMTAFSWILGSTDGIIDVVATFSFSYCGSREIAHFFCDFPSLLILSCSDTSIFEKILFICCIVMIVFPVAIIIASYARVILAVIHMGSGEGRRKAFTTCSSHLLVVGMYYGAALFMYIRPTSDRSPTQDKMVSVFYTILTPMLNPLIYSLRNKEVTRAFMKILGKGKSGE
Summary of the method: as §1

[13] = tested on: OR2M3 M144T
Chain of OR2M3 M144T (as listed by the source, stated change not applied): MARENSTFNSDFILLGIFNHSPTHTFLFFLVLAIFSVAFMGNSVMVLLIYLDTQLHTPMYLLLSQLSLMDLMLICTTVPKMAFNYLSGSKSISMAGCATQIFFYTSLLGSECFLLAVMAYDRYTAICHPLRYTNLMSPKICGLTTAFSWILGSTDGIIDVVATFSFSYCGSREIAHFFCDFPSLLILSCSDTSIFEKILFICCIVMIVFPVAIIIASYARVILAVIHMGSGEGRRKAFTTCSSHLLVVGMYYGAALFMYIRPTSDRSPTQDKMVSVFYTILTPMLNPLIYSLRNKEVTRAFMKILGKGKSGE
Summary of the method: as §1

[14] = tested on: OR2M3 M302T
Chain of OR2M3 M302T (as listed by the source, stated change not applied): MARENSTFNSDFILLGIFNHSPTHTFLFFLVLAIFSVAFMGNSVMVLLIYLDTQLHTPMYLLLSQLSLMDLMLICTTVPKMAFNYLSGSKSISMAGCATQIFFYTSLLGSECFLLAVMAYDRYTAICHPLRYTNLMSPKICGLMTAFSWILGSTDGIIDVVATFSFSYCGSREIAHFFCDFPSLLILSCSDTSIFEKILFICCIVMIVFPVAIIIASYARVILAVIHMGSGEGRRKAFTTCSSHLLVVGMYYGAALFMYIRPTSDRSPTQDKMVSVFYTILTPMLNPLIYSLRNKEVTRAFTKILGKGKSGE
Summary of the method: as §1

[15] = tested on: OR2M3 R266H
Chain of OR2M3 R266H (as listed by the source, stated change not applied): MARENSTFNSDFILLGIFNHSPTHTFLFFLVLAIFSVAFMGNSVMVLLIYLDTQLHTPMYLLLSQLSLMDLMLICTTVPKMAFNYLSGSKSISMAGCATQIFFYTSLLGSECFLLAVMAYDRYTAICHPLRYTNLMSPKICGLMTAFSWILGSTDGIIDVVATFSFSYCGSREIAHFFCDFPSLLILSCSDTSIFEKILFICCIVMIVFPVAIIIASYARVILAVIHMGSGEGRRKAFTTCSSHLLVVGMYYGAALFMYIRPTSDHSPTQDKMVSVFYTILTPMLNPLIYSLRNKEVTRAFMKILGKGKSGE
Summary of the method: as §1

[16] = tested on: OR2M3 R293S
Chain of OR2M3 R293S (as listed by the source, stated change not applied): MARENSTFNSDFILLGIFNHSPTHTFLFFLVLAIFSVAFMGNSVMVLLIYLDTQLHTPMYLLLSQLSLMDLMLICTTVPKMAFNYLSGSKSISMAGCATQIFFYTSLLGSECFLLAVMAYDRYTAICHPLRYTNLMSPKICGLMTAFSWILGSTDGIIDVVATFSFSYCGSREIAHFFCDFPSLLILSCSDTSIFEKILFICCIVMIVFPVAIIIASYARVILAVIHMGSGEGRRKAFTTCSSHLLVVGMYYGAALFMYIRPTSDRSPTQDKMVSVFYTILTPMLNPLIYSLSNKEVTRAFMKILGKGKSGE
Summary of the method: as §1

[17] = tested on: OR2M3 V78I
Chain of OR2M3 V78I (as listed by the source, stated change not applied): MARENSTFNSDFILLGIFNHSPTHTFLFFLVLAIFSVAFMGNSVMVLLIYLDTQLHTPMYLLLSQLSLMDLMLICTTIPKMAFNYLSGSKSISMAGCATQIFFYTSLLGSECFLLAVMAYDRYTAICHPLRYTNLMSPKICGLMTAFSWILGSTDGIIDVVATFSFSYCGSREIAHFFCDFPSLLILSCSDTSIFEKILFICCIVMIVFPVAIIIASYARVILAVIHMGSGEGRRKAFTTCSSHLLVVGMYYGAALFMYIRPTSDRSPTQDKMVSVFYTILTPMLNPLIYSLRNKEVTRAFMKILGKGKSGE
Summary of the method: as §1

[18] = tested on: OR2M3 Y259H
Chain of OR2M3 Y259H (as listed by the source, stated change not applied): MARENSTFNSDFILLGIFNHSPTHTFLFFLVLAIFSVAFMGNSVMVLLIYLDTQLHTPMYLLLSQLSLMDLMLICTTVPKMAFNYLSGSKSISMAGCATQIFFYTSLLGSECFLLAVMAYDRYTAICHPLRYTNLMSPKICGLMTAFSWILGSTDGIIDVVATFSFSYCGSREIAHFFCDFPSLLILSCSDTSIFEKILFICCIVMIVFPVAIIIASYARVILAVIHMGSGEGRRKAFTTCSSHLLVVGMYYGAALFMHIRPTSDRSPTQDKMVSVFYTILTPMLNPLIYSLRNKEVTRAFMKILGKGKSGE
Summary of the method: as §1

[19] = tested on: OR2M5 A156G
Chain of OR2M5 A156G (as listed by the source, stated change not applied): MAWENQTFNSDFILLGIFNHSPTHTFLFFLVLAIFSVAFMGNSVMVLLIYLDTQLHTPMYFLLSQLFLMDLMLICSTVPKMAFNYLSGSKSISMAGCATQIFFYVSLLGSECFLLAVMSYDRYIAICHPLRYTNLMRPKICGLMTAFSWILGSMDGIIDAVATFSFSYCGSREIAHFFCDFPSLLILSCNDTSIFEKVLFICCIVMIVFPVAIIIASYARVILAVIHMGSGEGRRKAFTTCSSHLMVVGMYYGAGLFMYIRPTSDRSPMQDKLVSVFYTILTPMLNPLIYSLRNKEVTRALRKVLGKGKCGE
Summary of the method: as §1

[20] = tested on: OR2M5 A160V
Chain of OR2M5 A160V (as listed by the source, stated change not applied): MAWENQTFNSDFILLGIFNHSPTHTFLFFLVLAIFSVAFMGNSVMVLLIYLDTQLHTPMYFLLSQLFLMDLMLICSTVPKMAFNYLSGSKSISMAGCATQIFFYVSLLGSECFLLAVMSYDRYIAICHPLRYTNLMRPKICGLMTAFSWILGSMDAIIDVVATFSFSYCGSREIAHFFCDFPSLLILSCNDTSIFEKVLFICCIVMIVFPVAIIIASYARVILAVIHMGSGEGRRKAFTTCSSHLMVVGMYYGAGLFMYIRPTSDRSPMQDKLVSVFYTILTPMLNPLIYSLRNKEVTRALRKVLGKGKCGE
Summary of the method: as §1

## CCCCCC(S)C(C)CO (stereo not drawn)
[1]
  odorant receptor agonist call: inactive
[2]
  odorant receptor agonist call: inactive

## C=CCOC(=O)COCCC(C)C
[1]
  odorant receptor agonist call: inactive

## CC=CC(=O)C1C(C)=CCCC1(C)C (stereo not drawn)
[1]
  odorant receptor agonist call: active

## CC(CO)CS (stereo not drawn)
[1]
  odorant receptor agonist call: inactive
[2]
  odorant receptor agonist call: inactive

## CCCCC1CCC(=O)O1 (stereo not drawn)
[1]
  odorant receptor agonist call: inactive

## CCCCCCC=CCCC=O
[1]
  odorant receptor agonist call: inactive
[2]
  odorant receptor agonist call: inactive
[3]
  odorant receptor agonist call: inactive

## Cc1ccc(C(C)C)cc1O
[1]
  odorant receptor agonist call: inactive

## C=CC(C)(CCC=C(C)C)OC(C)=O (stereo not drawn)
[1]
  odorant receptor agonist call: inactive

## CC1=C(O)C(=O)OC1C (stereo not drawn)
[1]
  odorant receptor agonist call: inactive
[2]
  odorant receptor agonist call: inactive
[3]
  odorant receptor agonist call: inactive

## CC(C)(C)C1CCCCC1OCCCCO (stereo not drawn)
[1]
  odorant receptor agonist call: inactive

## Cc1occc(=O)c1OC(=O)C(C)C
[1]
  odorant receptor agonist call: inactive

## CC(C)=CCCC(C)CC=O (stereo not drawn)
[1]
  odorant receptor agonist call: inactive

## CC(C)CCCC(C)(C)O
[1]
  odorant receptor agonist call: inactive

## CCC(=O)C=CC1C(C)=CCCC1(C)C (stereo not drawn)
[1]
  odorant receptor agonist call: inactive

## COc1ccc(C)cc1
[1]
  odorant receptor agonist call: active

## CC1CC(C)(c2ccccc2)CO1 (stereo not drawn)
[1]
  odorant receptor agonist call: inactive

## Cc1cnc(C)c(C)n1
[1]
  odorant receptor agonist call: inactive
[2]
  odorant receptor agonist call: inactive
[3]
  odorant receptor agonist call: inactive

## CCC1OC(=O)C(O)=C1C (stereo not drawn)
[1]
  odorant receptor agonist call: inactive
[2]
  odorant receptor agonist call: inactive
[3]
  odorant receptor agonist call: inactive

## CCCCCC1COCCC1OC(C)=O (stereo not drawn)
[1]
  odorant receptor agonist call: inactive

## CC1CCCCCCCCCCCCC(=O)C1 (stereo not drawn)
[2]
  odorant receptor agonist call: inactive

## CC1=C(O)C(=O)C(C)O1 (stereo not drawn)
[1]
  odorant receptor agonist call: inactive
[2]
  odorant receptor agonist call: inactive
[3]
  odorant receptor agonist call: inactive

## CCCCC(S)C(C)CO (stereo not drawn)
[1]
  odorant receptor agonist call: inactive
[2]
  odorant receptor agonist call: inactive

## CC1=NC(C)C(C)S1 (stereo not drawn)
[1]
  odorant receptor agonist call: inactive
[2]
  odorant receptor agonist call: inactive
[3]
  odorant receptor agonist call: inactive

## CCCCCCCCC(OC(C)=O)OC(C)=O
[1]
  odorant receptor agonist call: inactive

## CC(C)=CCCC(C)=CCO
[1]
  odorant receptor agonist call: inactive

## CC1=CCC2CC1C2(C)C (stereo not drawn)
[1]
  odorant receptor agonist call: inactive

## CC(=O)OCc1ccccc1
[1]
  odorant receptor agonist call: inactive

## CCCC(C)C(=O)OCC (stereo not drawn)
[1]
  odorant receptor agonist call: inactive

## CCCC(S)CCOC(C)=O (stereo not drawn)
[1]
  odorant receptor agonist call: inactive
[2]
  odorant receptor agonist call: inactive
[3]
  odorant receptor agonist call: inactive

## CCC=C(C)C(O)CCCCC (stereo not drawn)
[1]
  odorant receptor agonist call: inactive

## CCCCCC1C(=O)CCC1CC(=O)OC (stereo not drawn)
[1]
  odorant receptor agonist call: inactive

## CC(=O)c1c(C)c([N+](=O)[O-])c(C(C)(C)C)c([N+](=O)[O-])c1C
[2]
  odorant receptor agonist call: inactive

## OCc1ccccc1
[1]
  odorant receptor agonist call: inactive

## CC(=O)C=CC1=C(C)CCCC1(C)C
[1]
  odorant receptor agonist call: inactive

## CCC1OC(C)=C(O)C1=O (stereo not drawn)
[1]
  odorant receptor agonist call: inactive
[2]
  odorant receptor agonist call: inactive
[3]
  odorant receptor agonist call: inactive

## CC(CC=O)c1ccc(C(C)(C)C)cc1 (stereo not drawn)
[1]
  odorant receptor agonist call: inactive

## CCc1ccc(CC(C)(C)C=O)cc1
[1]
  odorant receptor agonist call: inactive

## CCC(S)C(C)CO (stereo not drawn)
[4]
  odorant receptor agonist call: active
[5]
  odorant receptor agonist call: inactive
[6]
  odorant receptor agonist call: active
[7]
  odorant receptor agonist call: active
[8]
  odorant receptor agonist call: active
[9]
  odorant receptor agonist call: active
[10]
  odorant receptor agonist call: active
[11]
  odorant receptor agonist call: inactive
[12]
  odorant receptor agonist call: inactive
[13]
  odorant receptor agonist call: active
[14]
  odorant receptor agonist call: active
[15]
  odorant receptor agonist call: active
[16]
  odorant receptor agonist call: active
[17]
  odorant receptor agonist call: active
[18]
  odorant receptor agonist call: inactive
[1]
  odorant receptor agonist call: inactive
[2]
  odorant receptor agonist call: inactive
[19]
  odorant receptor agonist call: inactive
[20]
  odorant receptor agonist call: inactive

## CCCCCC(=O)C(C)C(C)=O (stereo not drawn)
[1]
  odorant receptor agonist call: inactive
[2]
  odorant receptor agonist call: inactive

## COC1CC2CC1C1CC(C=O)CC21 (stereo not drawn)
[1]
  odorant receptor agonist call: inactive
